# Source: PubChem (Sanford-Burnham Center for Chemical Genomics)
# SUMO1 PPI mod: modulators of SUMO1 protein-protein interactions, primary screen, biochemical, uHTS. SUMO1 binding to a labelled peptide, TR-FRET, 1 h. inhibition, % at 20 µM. hit rate 0.33% among 360,000. AID 602429, 2012; in the data active means inhibition above about 37%
# Target sequence (P63165 whole entry, looked up): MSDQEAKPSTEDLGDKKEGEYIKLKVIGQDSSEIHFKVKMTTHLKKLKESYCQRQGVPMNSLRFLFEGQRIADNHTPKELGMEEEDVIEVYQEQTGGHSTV
# LMPTP block: LMPTP phosphatase inhibitors, primary screen, biochemical, fluorescence intensity, uHTS. Low molecular weight phosphotyrosine protein phosphatase (Homo sapiens), P24666. recombinant LMPTP-A, OMFP fluorogenic substrate. inhibition, % at 20 µM. hit rate 0.22% among 360,000. AID 651560, 2012;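 active means compounds that cut the enzyme signal by at least half of the control window in the single-dose screen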
# Target sequence (P24666 whole entry, looked up): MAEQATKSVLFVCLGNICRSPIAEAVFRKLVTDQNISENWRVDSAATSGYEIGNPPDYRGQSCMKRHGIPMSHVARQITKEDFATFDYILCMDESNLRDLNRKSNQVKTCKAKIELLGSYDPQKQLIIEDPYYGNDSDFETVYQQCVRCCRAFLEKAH
#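 Test system: LMPTP-A, protein tyrosine phosphatase of low molecular weight; Input: 0.625 nM enzyme; Incubation: 50 min dark incubation at room temperature; Signal: endpoint fluorescence intensity from OMFP dephosphorylation; Read-out basis: % inhibition versus control wells.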
# NadD inh: inhibitors of S. aureus NadD, primary screen, biochemical, colorimetric, uHTS; purified NadD enzyme, colorimetric absorbance read-out; inhibition, % at 20 µM; AID 602399, 2012; hit rate 0.78% among 360,000; in the data active means inhibition above about 26%
# Scp1 inh: Scp-1 phosphatase inhibitors, primary screen, biochemical, colorimetric, uHTS. Recombinant Scp1, phosphopeptide, malachite green phosphate absorbance. inhibition, % at 20 µM. hit rate 0.88% among 340,000. AID 493091, 2011;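 active means inhibition above about 50% at 20 µM, limit read from the data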
# Target sequence (Q9GZU7 76-261 limits assumed): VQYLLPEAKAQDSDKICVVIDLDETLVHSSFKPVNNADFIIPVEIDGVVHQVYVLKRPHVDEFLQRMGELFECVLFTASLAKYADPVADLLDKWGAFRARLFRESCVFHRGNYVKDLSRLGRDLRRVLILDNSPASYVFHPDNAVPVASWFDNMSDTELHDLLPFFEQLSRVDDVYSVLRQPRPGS
#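 assay system = SCP-1 phosphatase catalytic domain, residues 76-261 | buffer or medium = 50 mM Tris acetate pH 5.5, 0.005% Tween-20, 10 mM MgCl2 | incubation = enzyme reaction 45 min at room temperature, colour 5 min, stabilisation 30 min | signal = Phosphate-binding colour reagent, absorbance read at 630 nm | measure = % inhibition at 20 µM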
# DNMT1 block: human DNMT1 methyltransferase inhibitors, primary screen, biochemical, molecular beacon, fluorescence, HinP1I cleavage, uHTS | DNA (cytosine-5)-methyltransferase 1 (Homo sapiens), P26358 | inhibition (reported as % activation of signal), % at 10 µM | hit rate 0.83% among 360,000; in the data active means inhibition above about 50%
# STEP block: STEP phosphatase inhibitors, primary screen, biochemical, fluorescence intensity, uHTS. hit rate 0.25% among 360,000. inhibition, % at 20 µM. recombinant STEP, OMFP fluorogenic substrate;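 active means inhibition at 20 µM, scaled per plate between control wells, above about 37%, limit read from the data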
#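 material = STEP tyrosine phosphatase | reagent = fluorogenic phosphatase substrate OMFP at 25 µM final | doses = single compound dose of 20 µM, 1% DMSO final | schedule = 20 min reaction, room temperature, in the dark | measured by = fluorescence, 480/540 nm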
# A number is an active result; - = inactive; . = no result given; + = active, no number. Most compounds without a hit are left out; they make up all but 2.4% or so of the library.
SMILES,SUMO1 PPI mod,LMPTP block,NadD inh,Scp1 inh,DNMT1 block,STEP block
COc1ccc(N2CCN(C(=O)c3ccc4c(c3)NC(=O)C(CSCc3ccccc3F)N4)CC2)cc1 (centres undefined),-,-,56,.,-,-
CN1CCN(C(=O)c2cnn(-c3ccccc3)c2NC(=O)c2ccccc2Cl)CC1,55,-,-,-,-,-
CCCC(=O)Nc1cccc(NC(=O)c2ccc([N+](=O)[O-])cc2Cl)c1,-,-,-,-,-,-
CCOC(=O)C1=C(C)N=c2s/c(=C/c3ccc(OCC(=O)O)cc3)c(=O)n2C1c1ccc(SC)cc1 (centres undefined),-,-,-,.,-,85
COc1ccc(-c2cc(=O)c3c(C)cc(O)cc3o2)cc1,45.1,-,-,-,-,-
Cc1ccc(-n2sc3ccccc3c2=O)cc1,-,-,-,64,-,-
CCN(c1ccc(C)c(C)c1)S(=O)(=O)c1ccc2c(c1)CCN2C(=O)CCC(=O)O,47,-,-,-,-,-
COc1ccc(NC(=O)/C(N=Nc2ccc(Cl)c(S(=O)(=O)Nc3ccc(Cl)cc3)c2)=C(\C)O)cc1,-,-,31,-,-,-
O=C(Nc1nc2ccccc2s1)c1cc(-c2ccco2)nc2ccccc12,-,-,-,-,-,-
Cc1ccc(C(=O)n2nc(C#N)c(C#N)c2N)cc1,-,-,-,-,-,-
O=C(NNC(=O)c1cc(-c2ccccc2)nc2ccccc12)Nc1cccc(Cl)c1,-,-,-,-,-,-
C[C@H]1[C@H](C)CC[C@]2(C(=O)O)CC[C@]3(C)C(=CC[C@@H]4[C@@]5(C)C[C@@H](O)[C@H](O)C(C)(C)[C@@H]5CC[C@]43C)[C@H]12,-,-,35,-,-,-
CCOc1ccc(NC(=O)N2CCC(n3nnc4cc(C)ccc43)CC2)cc1,-,-,-,-,-,-
COc1cc(CNCCN2CCOCC2)ccc1OCC(=O)NC(C)(C)C,-,-,-,-,-,-
O=C(O)c1cccc(CN2C(=O)CSC2=O)c1,-,-,-,-,-,-
NS(=O)(=O)c1ccc(NC(=S)N2CCN(c3ccccc3Cl)CC2)cc1,-,-,-,-,-,-
Cc1cccn2c(=O)c3cc(C(=O)NCCc4ccccc4)c(=N)n(CCCn4ccnc4)c3nc12,-,64,-,-,-,-
C[N+]1(CC(O)COCC2COc3ccccc3O2)CCOCC1 (centres undefined),-,-,-,106,-,-
CCc1nc(N)nc(N)c1-c1ccc(N(C)Cc2ccccc2)c([N+](=O)[O-])c1,-,79,-,-,-,-
O=C(COc1ccc2c(-c3ccccc3)cc(=O)oc2c1)Nc1ccc(CCO)cc1,-,65.7,-,-,-,-
COC(=O)c1ccc(/C=C/C(=O)c2cccc(OC)c2)cc1,-,-,-,-,-,-
Oc1ccccc1N=Nc1nc(-c2ccccc2)c(-c2ccccc2)[nH]1,-,-,35,-,-,-
COc1ccc(C(=O)N/N=C\C(C)=C\c2ccccc2)cc1OC,-,-,-,-,-,-
Cc1ccccc1NC1=C/C(=N\S(=O)(=O)c2cccs2)c2ccccc2C1=O,-,-,-,-,68.8,-
Nn1c(SCC(=O)Nc2c(F)cc(F)cc2Br)nnc1C1CCCCC1,46,-,-,-,-,-
SMILES,SUMO1 PPI mod,LMPTP block,NadD inh,Scp1 inh,DNMT1 block,STEP block
CC(C)c1onc(C(=O)N2CCN(C(c3ccccc3)c3ccccc3)CC2)c1[N+](=O)[O-],43,-,-,-,-,-
CC(C)(C)NC(=O)NC(=O)CSc1nnc(COc2ccccc2Cl)o1,-,-,-,-,-,-
O=C(NCCCN1CCOCC1)c1sc2cc([N+](=O)[O-])ccc2c1Cl,-,-,-,-,-,93
CCCc1cc(=O)oc2cc(OCC(=O)NCc3cccs3)ccc12,-,-,-,-,-,-
Cc1noc(C)c1NC(=O)N(C)C[C@H]1Oc2c(NC(=O)Nc3ccccc3)cccc2C(=O)N([C@H](C)CO)C[C@@H]1C,-,-,-,-,-,-
Clc1cccc(-c2ccc(C3Nc4cccc5cccc(c45)N3)o2)c1,-,53.2,52.4,-,-,-
Cc1nn(C)c(C)c1CNC(=O)Nc1ccc2c(c1)OCO2,-,-,-,-,-,-
Cc1ccc(CC(=O)Nc2cc([N+](=O)[O-])ccc2F)cc1,-,-,-,-,-,-
CC(=O)Nc1ccc2nc(NC(=O)COc3ccccc3Cl)sc2c1,-,-,-,-,-,-
O=C(/C=C/c1ccco1)Nc1cccc2cccnc12,-,50,-,-,63,-
Cc1ccc(NC(=O)CN2C(=O)S/C(=C/c3ccc(-c4cccc(C(=O)O)c4)o3)C2=O)cc1,-,64,-,65,56,40
CCOC(=O)Cc1csc(-n2sc3ccccc3c2=O)n1,-,-,-,73.9,-,-
O=c1c2ccccc2sn1-c1ccc(Cl)cc1,-,-,-,.,-,-
COc1ccc(NC(=O)/C(N=Nc2cc(S(=O)(=O)Nc3ccc(OC)cc3)ccc2OC)=C(\C)O)cc1,-,-,-,-,-,-
CCOC(=O)Cc1csc(SCn2nnc3ccccc3c2=O)n1,-,-,-,-,-,-
COC1=CC(=O)C(OC)=C(OC)C1=O,-,-,-,-,-,-
CC1=NN(c2ccccc2)C(=O)/C1=C/c1cccs1,-,-,-,-,-,-
CCOc1ccc(CN(C)c2ccc(S(=O)(=O)N3CCN(C)CC3)cc2[N+](=O)[O-])cc1OC,-,-,-,-,-,-
N#C/C(=C\c1ccc(OCc2ccc(Cl)cc2)cc1)C(=O)Nc1cccc(C(=O)O)c1,66.0,-,-,-,61.6,57.7
COc1ccc(C(=O)COC(=O)c2cc([N+](=O)[O-])ccc2N2CCOCC2)c(OC)c1,-,-,-,-,-,-
CCC(C)(C(=O)NC1CCCC1)N(Cc1cccs1)C(C)=O (centres undefined),-,-,-,-,-,-
